This is a sample that favours compounds with a hit; in the whole collection about 3.6% have one here.
FID counter = compounds displacing fluorescent DNA intercalator, primary screen, artefact control for HCV NS3 helicase inhibitor project, biochemical, FID fluorescence; DNA fluorescent intercalator displacement; inhibition, % at 7.9 µM; 0.17% of 290,000 active; AID 1845, 2009; in the data active = inhibition above about 37%;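 also: higher means more ethidium bromide displaced from hairpin DNA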
EBNA-1 inh = EBNA-1 DNA-binding inhibitors, primary screen, biochemical, fluorescence polarization. inhibition, % at 14.8 µM. 0.34% of 300,000 active. AID 1950, 2009; in the data active = inhibition above about 28%
NS3 helicase inh = inhibitors of HCV NS3 helicase, primary screen, biochemical, Cy5 molecular beacon fluorescence. 0.56% of 290,000 active. inhibition, % at 10.9 µM. Hepatitis C virus NS3 helicase. NS3 helicase DNA unwinding;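 active = inhibition above the mean of all tested compounds plus 3 SD, set per campaign, cut at about 35% in these data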
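Test system: hepatitis C virus NS3 helicase domain fragment enzyme. Also added: annealed dual-labelled DNA beacon duplex, ATP-started. Timing: 60 min unwinding reaction at 25 °C after ATP addition. Technique: Cy5 fluorescence. Measure: % inhibition of unwinding.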
FGF22 binding = binders of human FGF22 protein, primary screen, FGF22 synaptogenesis inhibitor project, biophysical, thermal shift, single point; Fibroblast growth factor 22 (Homo sapiens), Q9HCT0; 1.5% of 340,000 active; recombinant FGF22 thermal shift, SYPRO orange fluorescence; percent of sucrose octasulfate shift, DMSO zero; activity (Tm shift, normalised), % at 9.99 µM; AID 651658, 2012;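 active = mean Tm shift, scaled 0 neutral to 100 positive control, at about 1.3% or above, every replicate too, limit read from the data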
Target sequence (Q9HCT0 whole entry, looked up): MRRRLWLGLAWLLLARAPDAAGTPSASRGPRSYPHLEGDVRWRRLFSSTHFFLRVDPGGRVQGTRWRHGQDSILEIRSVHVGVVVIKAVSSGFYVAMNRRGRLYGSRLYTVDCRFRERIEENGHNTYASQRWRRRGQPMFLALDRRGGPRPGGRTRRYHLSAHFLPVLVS
ZTA counter = counter-screen for EBNA-1 inhibitors: inhibitors of Epstein-Barr virus ZTA | P03206 | ZTA-DNA binding, fluorescence polarization | inhibition, % at 11 µM | 0.15% of 320,000 active | AID 2234; in the data active = inhibition above about 33%
Target sequence (P03206 whole entry, looked up): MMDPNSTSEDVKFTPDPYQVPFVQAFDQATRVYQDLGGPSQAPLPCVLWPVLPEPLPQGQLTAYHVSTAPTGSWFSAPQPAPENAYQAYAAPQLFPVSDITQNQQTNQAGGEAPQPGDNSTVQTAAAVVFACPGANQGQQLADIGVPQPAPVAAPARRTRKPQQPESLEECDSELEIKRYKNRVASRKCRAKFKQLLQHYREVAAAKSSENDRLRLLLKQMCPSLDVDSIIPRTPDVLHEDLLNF
GRIN3A LBD mod = binders of NR3A ligand-binding domain, primary screen, biophysical, differential scanning fluorimetry, uHTS. NR3A LBD differential scanning fluorimetry, Tm shift; 0% = protein alone, 100% = glycine-bound protein. Tm shift relative to glycine control, % at 25 µM. 2.5% of 340,000 active. Glutamate receptor ionotropic, NMDA 3A (GRIN3A) ligand-binding domain;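 active = melting temperature shift of at least 10% of the positive control shift, at one fixed dose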
Of the large screens only hits and unclear results are named; the others gave an inactive call.

Cc1cc(C)c(S(C)(=O)=O)c(N(C)N)n1	FGF22 binding 43
COc1cccc(/C=N/Nc2cc(Cl)nc(C)n2)c1O	none
C[C@H](CO)N1C[C@H](C)[C@H](CN(C)C(=O)C2CC2)Oc2ncc(-c3ccccc3F)cc2C1=O	none (no result: FID counter, EBNA-1 inh, NS3 helicase inh, ZTA counter, GRIN3A LBD mod)
CNC[C@H]1Oc2c(NC(=O)c3ccc(-c4nccs4)cc3)cccc2C(=O)N([C@H](C)CO)C[C@@H]1C	none (no result: FID counter, EBNA-1 inh, NS3 helicase inh, ZTA counter, GRIN3A LBD mod)
CO/N=C/C(C#N)=C/c1ccc(OC)cc1	FGF22 binding 44
COC(=O)/C(=C\c1cc(OC)c(OC)c(OC)c1)c1nc2ccccc2[nH]1	FGF22 binding 43.5
O=C(O)c1nc2nc(Cl)c(Cl)nc2[nH]1	GRIN3A LBD mod 13.5
O=C(COc1ccccc1)Nc1ccc2[nH]c(=O)[nH]c2c1	none
O=C(NCc1nnc2c3ccccc3c(-c3ccccc3)nn12)c1ccccc1Cl	FGF22 binding 44.3
COc1ccc2c3c(n(C)c2c1)[C@H](CO)N(C(C)=O)CC31CN(S(=O)(=O)c2ccccc2)C1	none (no result: FID counter, EBNA-1 inh, NS3 helicase inh, ZTA counter, GRIN3A LBD mod)
COc1cc2c(c(OC)c1CC=C(C)C)C[C@H](c1ccc(O)cc1O)CO2	GRIN3A LBD mod 19 (no result: FID counter, NS3 helicase inh)
CCCNC(=O)C[C@H]1CC[C@@H]2[C@H](COc3ccc(NC(=O)CCC)cc3C(=O)N2C)O1	none (no result: FID counter, EBNA-1 inh, NS3 helicase inh, ZTA counter, GRIN3A LBD mod)
Cc1nnsc1Sc1ccccc1	FGF22 binding 43
O=C(C[C@H]1C=C[C@H](NC(=O)C2CCC2)[C@@H](CO)O1)NCc1ccccc1Cl	none (no result: FID counter, EBNA-1 inh, NS3 helicase inh, ZTA counter, GRIN3A LBD mod)
CN(C)CCCN(Cc1cc2cc3c(cc2[nH]c1=O)OCO3)C(=S)Nc1ccccc1	FID counter 47.4, FGF22 binding 43.0
COc1cc(C(=S)N2CCOCC2)ccc1OC(=O)/C=C/c1ccco1	FGF22 binding 43.1
COC(=O)c1cccc(Nc2cc(C)nc(-c3ccccc3O)n2)c1	GRIN3A LBD mod 17 (no result: FGF22 binding)
CCOc1cccc(-c2c(C(=O)N/N=C/c3ccc(C)s3)nnn2-c2nonc2N)c1	GRIN3A LBD mod 21
COc1cccc(NC(=O)CSc2nc3c([nH]c4ccccc43)c(=O)n2C)c1	GRIN3A LBD mod 37.9
O=[N+]([O-])c1cc(-c2cnc3ccccc3n2)ccc1Cl	FGF22 binding 43.7
Cc1ccc2nc(N(CCCN(C)C)C(=O)c3ccc(S(=O)(=O)N4CCCCCC4)cc3)sc2c1	none
CCc1ccc(NC(=O)NNC(=O)c2cc3ccccc3cc2O)cc1	GRIN3A LBD mod 10
CO[C@@H]1CN(C)C(=O)c2ccc(NC(C)=O)cc2OC[C@H](C)N(C(=O)C2CC2)C[C@@H]1C	none (no result: FID counter, EBNA-1 inh, NS3 helicase inh, ZTA counter, GRIN3A LBD mod)
COc1ccccc1NC(=S)N(CCCN(C)C)Cc1cc2cc3c(cc2[nH]c1=O)OCO3	FGF22 binding 43.5
C[C@@H]1CCCCO[C@H](CN(C)C(=O)c2ccncc2)[C@H](C)CN([C@@H](C)CO)C(=O)c2cc(NS(=O)(=O)c3cn(C)cn3)ccc2O1	none (no result: FID counter, EBNA-1 inh, NS3 helicase inh, ZTA counter, GRIN3A LBD mod)
C=C(C)COc1ccc(-c2ncnc(C(F)(F)F)c2-c2ccc(OC)cc2)c(O)c1	none
COc1ccccc1CN1C[C@@H]2C[C@@H](c3ccc(Cl)cc3)N3CCC[C@@]23C1=O	FGF22 binding 43
Oc1cc2c(cc1C(c1ccc(Br)cc1)N1CCCC1)OCO2 (stereo not given)	GRIN3A LBD mod 29.2 (no result: EBNA-1 inh, ZTA counter)
C[C@@H]1CN([C@@H](C)CO)C(=O)c2cccc(NS(=O)(=O)c3ccccc3)c2O[C@@H]1CN(C)CC1CC1	none (no result: FID counter, EBNA-1 inh, NS3 helicase inh, ZTA counter, GRIN3A LBD mod)
O=C(c1ccco1)N(CCO)Cc1cc2cc3c(cc2[nH]c1=O)OCO3	FGF22 binding 43.2
Nc1cc(C(=O)O)c(N)c2c1C(=O)c1ccccc1C2=O	EBNA-1 inh 146, ZTA counter active (no result: FGF22 binding)
CS(=O)(=O)N1CC2(C1)[C@H](c1ccccc1)[C@H](CO)N2CC1CCCC1	none (no result: FID counter, EBNA-1 inh, NS3 helicase inh, ZTA counter, GRIN3A LBD mod)
CC(C)(C)C(=O)Nc1sc2c(c1C#N)CCC2	none
CN(C)C(=O)c1cccc(-c2ccc([C@H]3[C@@H](CO)N4CCCCN(S(C)(=O)=O)C[C@H]34)cc2)c1	none (no result: FID counter, EBNA-1 inh, NS3 helicase inh, ZTA counter, GRIN3A LBD mod)

Screens deposited in PubChem BioAssay by several laboratories.
